For data set [1], the target named is T1, Lysosomal acid glucosylceramidase (Homo sapiens, UniProt P04062).
T1 sequence (P04062 whole entry): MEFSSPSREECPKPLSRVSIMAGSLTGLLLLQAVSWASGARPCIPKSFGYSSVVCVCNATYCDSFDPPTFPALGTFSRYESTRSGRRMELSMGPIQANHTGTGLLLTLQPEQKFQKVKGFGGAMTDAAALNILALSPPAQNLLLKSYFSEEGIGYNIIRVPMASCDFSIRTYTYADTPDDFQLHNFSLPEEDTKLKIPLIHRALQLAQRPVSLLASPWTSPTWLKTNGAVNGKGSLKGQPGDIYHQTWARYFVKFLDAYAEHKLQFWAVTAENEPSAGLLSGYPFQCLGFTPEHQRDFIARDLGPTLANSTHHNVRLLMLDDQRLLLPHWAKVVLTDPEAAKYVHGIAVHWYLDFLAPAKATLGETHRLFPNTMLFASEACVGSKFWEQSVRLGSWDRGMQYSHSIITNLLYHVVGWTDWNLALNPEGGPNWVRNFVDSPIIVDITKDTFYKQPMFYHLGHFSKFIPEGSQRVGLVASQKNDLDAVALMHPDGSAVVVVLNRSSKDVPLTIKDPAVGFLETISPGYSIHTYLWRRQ
The data set can be described thus: Inhibition of wild type glucocerebrosidase using 4-methylumbellifereno-Glc as substrate incubated for 5 mins prior to substrate addition measured after 20 mins by fluorimetric analysis.

Data set [2] has as its target T1, Lysosomal acid glucosylceramidase. The data set can be described thus: Inhibition of wild type glucocerebrosidase in human spleen homogenate using 4-methylumbellifereno-Glc as substrate incubated for 5 mins prior to substrate addition measured after 20 mins by fluorimetric analysis. In kind it is tissue-based.
The target in data set [3] is T2, Lysosomal acid glucosylceramidase (Homo sapiens, UniProt P04062, N409S). Description: Inhibition of glucocerebrosidase N370S mutant using 4-methylumbellifereno-Glc as substrate incubated for 5 mins prior to substrate addition measured after 20 mins by fluorimetric analysis.
For data set [4], the target named is T2, Lysosomal acid glucosylceramidase. Description: Inhibition of glucocerebrosidase N370S mutant in Gaucher patient spleen homogenate using 4-methylumbellifereno-Glc as substrate incubated for 5 mins prior to substrate addition measured after 30 to 45 mins by fluorimetric analysis.
Data set [5] has as its system Liver. The data set can be described thus: Metabolic stability in CD1 mouse liver microsomes assessed as compound remaining at 1 uM after 60 mins by LC/MS/MS analysis in absence of NADPH. As to conditions: 1 h. In kind it is ADME, Microsome. An outline of the steps: (§1)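 Compound at 1 μM was incubated in duplicate with CD-1 mouse liver microsomes at 37 °C in 100 mM potassium phosphate pH 7.4 with 3 mM MgCl₂, with or without 2 mM NADPH, for 60 min. Reaction was quenched in cold acidified MeCN with internal standard. Parent was quantified by LC−MS/MS as percent of time zero.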

Data set [6] relates to T3, Lysosomal acid glucosylceramidase (Homo sapiens), P04062 [N409S].
T3 sequence (whole entry): T1 sequence (P04062 whole entry) with N409S
Description: Activation of glucocerebrosidase N370S mutant using C12-BODIPY-GlcCer as substrate assessed as half-maximal activation concentration incubated for 5 mins prior to substrate addition measured after 30 to 45 mins by HPLC analysis. An outline of the steps:
(§2)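 N370S/N370S patient spleen homogenate at 140 μg/well. Compound was tested at 9 concentrations, 1:2 dilutions from 50 μM. Substrate was 2 mM 4MU-Glc or the C12-BODIPY substrate at 25 μM; other conditions as the plate assay. Stopped reactions were separated on C18 HPLC with fluorescence detection: 4MU at 365/440 nm, C12-BODIPY-Cer at 506/540 nm.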

For data set [7] the test system is unchanged. Description: Activation of glucocerebrosidase N370S mutant in Gaucher patient spleen homogenates using 4-methylumbelliferone-Glc as substrate assessed as half-maximal activation concentration incubated for 5 mins prior to substrate addition measured after 30 to 45 mins by fluorimetric analysis. Format: tissue-based. A digest of the protocol: (§3)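 Spleen homogenate (27 μg final) in pH 5 citrate/phosphate buffer with KCl, NaCl, MgCl₂ and 0.01% Tween-20. Compound was titrated 0.5 nM to 58 μM and preincubated 5 min at room temperature. Reaction used 1 mM 4MU-Glc for 30−45 min at 37 °C and was stopped with NaOH/glycine pH 10. Read-out was fluorescence at Ex 365/Em 440 nm. AC₅₀ is the average of N = 2.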

In data set [8] the target is Lysosomal alpha-glucosidase (Homo sapiens) (UniProt P10253). Description: Activation of alpha-glucosidase using 4-MU-alpha-glucose as substrate.
Data set [9] concerns T3, Lysosomal acid glucosylceramidase (Homo sapiens), P04062 [N409S]. Description: Activation of glucocerebrosidase N370S mutant using 4-methylumbelliferone-beta-Glc as substrate incubated for 5 mins prior to substrate addition measured after 30 to 45 mins by HPLC analysis. A digest of the protocol: as §2
Data set [10] in a line: Activation of alpha-galactosidase using 4-MU-alpha-galactose as substrate.
Data set [11] deals with Liver. Description: Metabolic stability in CD1 mouse liver microsomes assessed as compound remaining at 1 uM after 60 mins by LC/MS/MS analysis in presence of NADPH. Format: ADME, Microsome. As to conditions: 1 h. An outline of the steps:
as §1

Data set [12] relates to T3, Lysosomal acid glucosylceramidase (Homo sapiens), P04062 [N409S]. The data set can be described thus: Activation of Glucocerebrosidase N370S/N370S mutant translocation to lysosome in Gaucher patient dermal fibroblasts incubated for 6 days by LAMP2 colocalization-based laser scanning confocal microscopic analysis relative to vehicle-treated control. An outline of the steps: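 N370S/N370S Gaucher dermal fibroblasts were treated 6 days at 1, 5 or 25 μM, with DMSO vehicle control. Cells were fixed in 3% paraformaldehyde, permeabilized with Triton-X and stained with anti-GCase R386 (Alexa555), anti-LAMP-2 (Alexa488) and DAPI. Confocal imaging used constant laser settings, scoring GCase/LAMP-2 colocalization.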

Data set [13] has the same test system. Description: Activation of glucocerebrosidase N370S mutant using resorufin beta-D-glucopyranoside as substrate incubated for 5 mins prior to substrate addition measured after 30 to 45 mins by fluorimetric analysis. An outline of the steps: (§4)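 Purified recombinant enzyme at 5 nM final: wt in citrate/KH₂PO₄ pH 5.9, N370S at pH 7, with 0.01% Tween-20. Compound was preincubated 5 min at room temperature. Resorufin β-D-glucopyranoside was 15 μM final for 30−45 min at 37 °C, stopped with Tris-HCl pH 8.0. Read-out was fluorescence at Ex 573/Em 610 nm.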

Data set [14] deals with T4, Lysosomal acid glucosylceramidase (Homo sapiens) (UniProt P04062).
T4 sequence (whole entry): T1 sequence (P04062 whole entry)
The data set can be described thus: Activation of wild type glucocerebrosidase using resorufin beta-D-glucopyranoside as substrate incubated for 5 mins prior to substrate addition measured after 30 to 45 mins by fluorimetric analysis. A digest of the protocol:
as §4

The species named for the next data set is Homo sapiens. Description: Ratio of half-maximal activation concentration for glucocerebrosidase N370S (unknwon origin) to half-maximal activation concentration for glucocerebrosidase N370S in Gaucher patient spleen homogenate. In kind it is tissue-based.
Data set [15] addresses T4, Lysosomal acid glucosylceramidase (Homo sapiens). The data set can be described thus: Activation of wild type glucocerebrosidase in human spleen homogenate using resorufin beta-D-glucopyranoside as substrate incubated for 5 mins prior to substrate addition measured after 30 to 45 mins by fluorimetric analysis. Format: tissue-based. A digest of the protocol:
(§5)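 Spleen homogenate (27 μg final) in pH 5 citrate/phosphate buffer with 0.01% Tween-20. Compound was titrated 0.5 nM to 58 μM and preincubated 5 min at room temperature. Resorufin β-D-glucopyranoside was 15 μM final, incubated 30−45 min at 37 °C and stopped with 1 M Tris-HCl pH 8.0. Read-out was fluorescence at Ex 573/Em 610 nm.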

The target is the same in data set [16]. The data set can be described thus: Ratio of half-maximal activation concentration for wild type glucocerebrosidase to half-maximal activation concentration for wild type glucocerebrosidase in human spleen homogenate. Format: tissue-based.
The test system of data set [17] is T3, Lysosomal acid glucosylceramidase (Homo sapiens), P04062 [N409S]. The data set can be described thus: Activation of glucocerebrosidase N370S mutant in Gaucher patient spleen homogenate using resorufin beta-D-glucopyranoside as substrate incubated for 5 mins prior to substrate addition measured after 30 to 45 mins by fluorimetric analysis. Format: tissue-based. An outline of the steps: as §5

The target of data set [18] is T4, Lysosomal acid glucosylceramidase (Homo sapiens). The data set can be described thus: Activation of wild type glucocerebrosidase using 4methylumbelliferone-Glc as substrate assessed as half-maximal activation concentration incubated for 5 mins prior to substrate addition measured after 30 to 45 mins by fluorimetric analysis. A digest of the protocol: (§6)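 Purified recombinant enzyme at 5 nM final: wt in citrate/KH₂PO₄ pH 5.9, N370S at pH 7, both with 0.01% Tween-20. Compound was titrated 0.5 nM to 58 μM and preincubated 5 min at room temperature. Reaction used 1 mM 4MU-Glc for 30−45 min at 37 °C and was stopped at pH 10. Read-out was fluorescence at Ex 365/Em 440 nm.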

The test system of data set [19] is T3, Lysosomal acid glucosylceramidase (Homo sapiens), P04062 [N409S]. Description: Activation of glucocerebrosidase N370S mutant using 4methylumbelliferone-Glc as substrate assessed as half-maximal activation concentration incubated for 5 mins prior to substrate addition measured after 30 to 45 mins by fluorimetric analysis. A digest of the protocol: as §6
For data set [20], the target named is T4, Lysosomal acid glucosylceramidase (Homo sapiens). The data set can be described thus: Activation of wild type glucocerebrosidase in human spleen homogenate using 4methylumbelliferone-Glc as substrate assessed as half-maximal activation concentration incubated for 5 mins prior to substrate addition measured after 30 to 45 mins by fluorimetric analysis. In kind it is tissue-based. A digest of the protocol: as §3

The target of data set [21] is T2, Lysosomal acid glucosylceramidase. The data set can be described thus: Inhibition of glucocerebrosidase N370S mutant in Gaucher patient spleen homogenate using 4-methylumbellifereno-Glc as substrate incubated for 5 mins prior to substrate addition measured after 20 mins by fluorimetric analysis. In kind it is tissue-based.

Changes are numbered by the printed parent chain. Activity calls are given as the source filed them. Unless noted, the calls are words filed in the database; no cut-off is given here.

Consider `S=C(NCCCc1c[nH]cn1)NCCCN(Cc1ccc(Cl)c(Cl)c1)c1ccc(Br)cn1`, for which the IC50 in [1] is 710 nM; in data set [2], 360 nM; in data set [3] (read-out: IC50), 2500 nM.
Regarding `COc1ccc(Cl)cc1Nc1nc(NCCO)nc(N2CCCC2)n1`, the IC50 result in data set [4] was “Not Active”.
Turning to `Cc1cc(C)n2ncc(C(=O)Nc3ccc(Br)cc3)c2n1`, the Stability is given as 86% in the data set on Liver [5] and 12% with Liver [11]. In addition, the result in data set [6], in data set [8] and in [10] was inactive. The Activity in [7] is 2.06 µM; in data set [9], “Dose-dependent effect”.
Consider `Cc1cc(C)n2ncc(C(=O)NCCCCO)c2n1`, for which the result in [12], in [7], in data set [8] and in data set [10] was inactive.
In the case of `O=C(Nc1ccccc1Sc1ccccc1)c1cnn2c(C(F)F)cc(C3CC3)nc12`, the outcome in data set [6], in data set [13], in [14], in [15], in [8] and in data set [10] was inactive. Further, the outcome in [17] was inactive. In addition, the Ratio (in the data set filed under Homo sapiens; in data set [16]) was 3 in each case. The figures for the Activity in data set [7] and in data set [9] were 4.6 µM and “Dose-dependent effect”, respectively.
In the case of `CCC(C)c1ccc(NC(=O)c2cnn3c(C(F)F)cc(C)nc23)cc1` (configuration not stated), the outcome in data set [13], in data set [14], in data set [15], in data set [8], in [10] and in data set [17] was inactive. The Ratio (in the data set filed under Homo sapiens; in data set [16]) was 3 each time.
With `Cc1cc(C)n2ncc(C(=O)Nc3ccc(Cl)c(Cl)c3)c2n1`, the result in data set [13], in [14], in data set [15], in data set [8], in data set [10] and in data set [17] was inactive. For the same compound, the Activity stood at 14.1 µM in data set [18], 15.9 µM in [19], 3.66 µM in [7] and 4.47 µM in data set [20]. Also, the Ratio (in the data set listed under Homo sapiens; in [16]) was 3 throughout.
On to `Cc1cc(C)n2ncc(C(=O)Nc3ccc(C(F)(F)F)cc3)c2n1`, for which the Stability turned out to be 100% in the data set with Liver [5] and 83% in the data set on Liver [11]. The outcome in data set [6], in [8] and in [10] was inactive. Moreover, the values for the Activity in data set [7] and in data set [9] were 1.46 µM and “Dose-dependent effect”, respectively.
`O=S(=O)(c1ccc2ccccc2c1)N1CCN(c2nc(-c3cccs3)nc3ccccc23)CC1`: the IC50 is 8900 nM in data set [1], 280 nM in [2], “Not Active” in data set [3] and 330 nM in data set [21].
For `CCc1nnc(NC(=O)c2ccc(NS(=O)(=O)c3ccccc3)cc2)s1`, in data set [4], the IC50 entry was “Not Active”.
As for `CCc1ccc(NC(=O)c2cnn3c(C(F)F)cc(C)nc23)cc1`, the result in data set [13], in data set [14], in [15], in [8], in [10] and in data set [17] was inactive. Moreover, the Ratio (in the data set filed under Homo sapiens; in data set [16]) was 3 throughout. Moreover, the Activity in data set [7] amounted to 2.24 µM.

As usually defined, the IC50 is the midpoint of a concentration-inhibition curve.

The values above are taken from ChEMBL document CHEMBL2169863, “Discovery, structure-activity relationship, and biological evaluation of noninhibitory small molecule chaperones of glucocerebrosidase” (J Med Chem, 2012).
